Columns and labels:
Mus musculus [1] = assay: Antiinflammatory activity against oxazolone-induced contact hypersensitivity in BALB/c mouse model of acute dermatitis assessed as inhibition of ear swelling at 30 mg/kg, po bid; type: functional
How it was run: (§1)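 Female BALB/c mice, 7 weeks, n = 5, sensitized with 3% oxazolone in ethanol on the shaved abdomen. Challenged on day 6 with 1% oxazolone on the right ear. Ear thickness gauged 20 h after challenge. Twice-daily dosing was given 30 min before and 8 h after challenge. Single doses were given after challenge only (8 h or 12 h). Percent inhibition of swelling calculated against control and vehicle groups.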

[2] = Antagonist activity at mouse CCR4 receptor expressed in mouse B300-19 cells assessed as CCL22-induced chemotaxis
Mus musculus [3] = assay: Antiinflammatory activity against oxazolone-induced contact hypersensitivity in BALB/c mouse model of acute dermatitis assessed as inhibition of ear swelling at 30 mg/kg, sc bid; type: functional; conditions: route subcutaneous; how it was run: as §1
[4] = Antagonist activity at human CCR4 receptor expressed in mouse B300-19 cells assessed as CCL22-induced chemotaxis
[5] = target: T1, C-C chemokine receptor type 4 (Mus musculus) (UniProt P51680); assay: Antagonist activity at mouse CCR4 receptor expressed in mouse B300-19 cells assessed as CCL22-induced chemotaxis at 1 uM; type: functional, cell-based
T1 sequence (whole entry): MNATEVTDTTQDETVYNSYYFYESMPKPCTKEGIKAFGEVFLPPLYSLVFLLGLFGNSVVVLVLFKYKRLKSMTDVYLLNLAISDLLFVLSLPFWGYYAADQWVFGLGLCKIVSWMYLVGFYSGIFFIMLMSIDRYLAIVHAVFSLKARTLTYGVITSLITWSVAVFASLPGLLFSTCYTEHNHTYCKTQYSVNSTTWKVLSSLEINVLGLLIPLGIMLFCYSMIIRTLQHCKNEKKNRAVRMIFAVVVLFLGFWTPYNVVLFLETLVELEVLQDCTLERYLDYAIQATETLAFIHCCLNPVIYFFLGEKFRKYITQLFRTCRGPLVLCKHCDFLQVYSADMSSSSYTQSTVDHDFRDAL
How it was run: (§2)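 Stable CCR4 transfectants of B300-19 cells (human or mouse receptor) at 5 × 10^6 cells/mL in RPMI 1640 with 0.1% BSA, pretreated with test compound. Cells placed above 5-µm polycarbonate filters, with 3 nM human (human CCR4 cells) or 1 nM mouse (mouse CCR4 cells) CCL22 below. Migration for 3 h at 37 °C, 5% CO2. Migrated cells quantified by ATP bioluminescence. Triplicates, four concentrations.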

[6] = target: T2, C-C chemokine receptor type 4 (Homo sapiens, UniProt P51679); assay: Antagonist activity at human CCR4 receptor expressed in mouse B300-19 cells assessed as CCL22-induced [35S]GTPgammaS binding; type: functional, cell-based
T2 sequence (P51679 whole entry): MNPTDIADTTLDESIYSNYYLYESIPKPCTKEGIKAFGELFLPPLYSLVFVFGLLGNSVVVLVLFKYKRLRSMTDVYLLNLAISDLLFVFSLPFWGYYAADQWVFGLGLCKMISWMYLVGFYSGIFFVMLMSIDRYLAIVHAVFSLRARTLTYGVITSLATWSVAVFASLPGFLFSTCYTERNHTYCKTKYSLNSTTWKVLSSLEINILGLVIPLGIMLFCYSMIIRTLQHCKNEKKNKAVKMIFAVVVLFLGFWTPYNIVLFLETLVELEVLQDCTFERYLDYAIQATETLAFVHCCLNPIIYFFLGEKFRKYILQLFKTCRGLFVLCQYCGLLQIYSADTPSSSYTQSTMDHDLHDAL
How it was run: (§3)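 B300-19 pre-B cell membranes stably expressing human CCR4 (1 µg protein/well), incubated 1.5 h at 25 °C with 150 pM [35S]GTPγS, 2 µM GDP, 3 nM MDC (CCL22), WGA SPA beads, in HEPES-NaOH pH 7.05, NaCl, MgCl2, BSA buffer. Scintillation counting. Percent inhibition from no-compound and no-CCL22 control wells. Duplicate wells, four test concentrations.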

[7] = target: T3, C-C chemokine receptor type 4 (Homo sapiens) (UniProt P51679); assay: Antagonist activity at human CCR4 receptor expressed in mouse B300-19 cells assessed as CCL22-induced [35S]GTPgammaS binding at 1 uM; type: functional, cell-based; how it was run: as §3
T3 sequence (whole entry): T2 sequence (P51679 whole entry)

Mus musculus [8] = assay: Antiinflammatory activity against oxazolone-induced contact hypersensitivity in BALB/c mouse model of acute dermatitis assessed as inhibition of ear swelling at 100 mg/kg, po qd; type: functional; how it was run: as §1
Mus musculus [9] = assay: AUC (0 to 24 hrs) in BALB/c mouse at 100 mg/kg, po administered as single dose; type: ADME, organism-based, Plasma; parameters: time < 24 hr, dose 100 mg/kg, route oral; conditions: in vivo
Mus musculus [10] = assay: Antiinflammatory activity against oxazolone-induced contact hypersensitivity in BALB/c mouse model of acute dermatitis assessed as inhibition of ear swelling at 30 mg/kg, sc qd; type: functional; conditions: route subcutaneous; how it was run: as §1
Mus musculus [11] = assay: AUC (0 to 24 hrs) in BALB/c mouse at 30 mg/kg, po administered as single dose; type: ADME, organism-based, Plasma; parameters: time < 24 hr, dose 30 mg/kg, route oral; conditions: in vivo
[12] = Cmax in BALB/c mouse at 100 mg/kg, po administered as single dose; type: ADME, organism-based; parameters: dose 100 mg/kg, route oral; conditions: in vivo
[13] = Tmax in BALB/c mouse at 30 mg/kg, po administered as single dose; type: ADME, organism-based; parameters: dose 30 mg/kg, route oral; conditions: in vivo
Mus musculus [14] = assay: Antiinflammatory activity against oxazolone-induced contact hypersensitivity in BALB/c mouse model of acute dermatitis assessed as inhibition of ear swelling at 10 mg/kg, po qd; type: functional; how it was run: as §1
[15] = Cmax in BALB/c mouse at 30 mg/kg, po administered as single dose; type: ADME, organism-based; parameters: dose 30 mg/kg, route oral; conditions: in vivo
Mus musculus [16] = assay: Antiinflammatory activity against oxazolone-induced contact hypersensitivity in BALB/c mouse model of acute dermatitis assessed as inhibition of ear swelling at 30 mg/kg, po qd; type: functional; how it was run: as §1
[17] = Tmax in BALB/c mouse at 100 mg/kg, po administered as single dose; type: ADME, organism-based; parameters: dose 100 mg/kg, route oral; conditions: in vivo
Mus musculus [18] = assay: Antiinflammatory activity against oxazolone-induced contact hypersensitivity in BALB/c mouse model of acute dermatitis assessed as inhibition of ear swelling at 100 mg/kg, po bid; type: functional; how it was run: as §1
[19] = target: T3, C-C chemokine receptor type 4 (Homo sapiens); assay: Antagonist activity at human CCR4 receptor expressed in mouse B300-19 cells assessed as CCL22-induced chemotaxis at 1 uM; type: functional, cell-based; how it was run: as §2

COc1cc2nc(N3CCC(N4CCCC4)CC3)nc(Nc3ccc(Cl)cc3)c2cc1OC
inhibition in vivo at 30 mg/kg (Mus musculus [1]): 2% | IC50 [2]: 0.13 µM | inhibition in vivo at 30 mg/kg (Mus musculus [3]): 43% | IC50 [4]: 0.11 µM

COc1cc2nc(N3CCC(N4CCOC(CO)C4)CC3)nc(Nc3ccc(Cl)cc3)c2cc1OC (stereo not given)
inhibition [5]: 50% | IC50 [6]: 0.1 µM

COc1cc2nc(N3CCC(N4CCCC(CO)C4)CC3)nc(N3CCc4cc(Cl)ccc43)c2cc1OC (stereo not given)
inhibition [7]: 40%

COc1cc2nc(N3CCC(N4CCCC(CO)C4)CC3)nc(C(=O)c3ccc(Cl)cc3)c2cc1OC (stereo not given)
inhibition [7]: 42%

COc1cc2nc(N3CCC(N4CCCC(O)C4)CC3)nc(Nc3ccc(Cl)cc3)c2cc1OC (stereo not given)
IC50 [6]: 0.048 µM

COc1cc2nc(N3CCC(N4CCCC(CO)C4)CC3)nc(NC(=O)c3ccc(Cl)cc3)c2cc1OC (stereo not given)
inhibition [7]: 11%

COc1cc2nc(N3CCC(N4CCCC(CO)C4)CC3)nc(-c3ccc(Cl)cc3)c2cc1OC (stereo not given)
IC50 [6]: > 1 µM

COc1cc2nc(N3CCC(N4CCCC(CO)C4)CC3)nc(Nc3ccc(Cl)cc3)c2cc1OC (stereo not given)
inhibition in vivo at 100 mg/kg (Mus musculus [8]): 39% | AUC (Mus musculus [9]): 1.75 µg·h/mL | inhibition in vivo at 30 mg/kg (Mus musculus [10]): 44% | AUC (Mus musculus [11]): 1.01 µg·h/mL | Cmax [12]: 0.262 µg/mL | Tmax [13]: 2 h | inhibition in vivo at 10 mg/kg (Mus musculus [14]): 13% | IC50 [6]: 0.019 µM | Cmax [15]: 0.139 µg/mL | inhibition in vivo at 30 mg/kg (Mus musculus [16]): 17% | Tmax [17]: 2 h

COc1cc2nc(N3CCC(N4CCCC4)CC3)nc(NC3CCCCCC3)c2cc1OC
IC50 [2]: 0.13 µM | inhibition in vivo at 30 mg/kg (Mus musculus [10]): 39% | IC50 [4]: 0.2 µM | inhibition in vivo at 100 mg/kg (Mus musculus [18]): 8%

COc1cc2nc(N3CCC(N4CCCC(CO)C4)CC3)nc(NC3CCOCC3)c2cc1OC (stereo not given)
inhibition [7]: 4%

COc1cc2nc(N3CCC(N4CCCC(CO)C4)CC3)nc(C(O)c3ccc(Cl)cc3)c2cc1OC (stereo not given)
inhibition [7]: 7%

COc1cc2nc(N3CCC(N4CCCC(CO)C4)CC3)nc(NCc3ccc(Cl)cc3)c2cc1OC (stereo not given)
IC50 [6]: 0.087 µM

COc1cc2nc(N3CCC(N4CCCC(CO)C4)CC3)nc(NCCc3ccc(Cl)cc3)c2cc1OC (stereo not given)
IC50 [6]: 0.061 µM | inhibition [19]: 43%

COc1cc2nc(N3CCC(N4CCCC(CO)C4)CC3)nc(NC3CCS(=O)(=O)CC3)c2cc1OC (stereo not given)
inhibition [7]: 0%

COc1cc2nc(N3CCC(N4CCCC(CO)C4)CC3)nc(NCCCc3ccc(Cl)cc3)c2cc1OC (stereo not given)
IC50 [6]: 0.18 µM

COc1cc2nc(N3CCC(N4CCCC(OC)C4)CC3)nc(Nc3ccc(Cl)cc3)c2cc1OC (stereo not given)
IC50 [6]: 0.1 µM

COc1cc2nc(N3CCC(N4CCCCC4)CC3)nc(NC3CCCCCC3)c2cc1OC
inhibition in vivo at 30 mg/kg (Mus musculus [1]): 2%

COCC1CCCN(C2CCN(c3nc(Nc4ccc(Cl)cc4)c4cc(OC)c(OC)cc4n3)CC2)C1 (stereo not given)
IC50 [6]: 0.052 µM

COc1cc2nc(N3CCC(N4CCCC(CO)C4)CC3)nc(NS(=O)(=O)c3ccc(Cl)cc3)c2cc1OC (stereo not given)
inhibition [7]: 5%

COc1cc2nc(N3CCC(N4CCCC(CO)C4)CC3)nc(N(C)CCc3ccc(Cl)cc3)c2cc1OC (stereo not given)
inhibition [7]: 23%

COc1cc2nc(N3CCC(N4CCCC(CO)C4)CC3)nc(NC3CCCCCC3)c2cc1OC (stereo not given)
inhibition in vivo at 30 mg/kg (Mus musculus [1]): 11% | IC50 [6]: 0.03 µM

From ChEMBL document CHEMBL1139358, “Potent and orally bioavailable CCR4 antagonists: Synthesis and structure-activity relationship study of 2-aminoquinazolines” (Bioorg Med Chem, 2009)
